Assay results from different studies.
Cell line: NCI-H460
Read-out: cell growth or viability

SMILES	technique	time	IC50
OCc1ccc2c(c1C#Cc1ccc(O)cc1)C(c1ccc(O)cc1)(c1ccc(O)cc1)c1cc(O)ccc1-2	MTT	48 h	> 50 µM
COc1cc(CNC(=O)CCCC/C=C/C(C)C)ccc1OCc1cn(-c2ccc(C#N)cc2)nn1	SRB		5.55 µM
O=C(O)/C=C/c1ccc(O)cc1	MTT		> 50 µM
CCC(=O)Nc1cc(Nc2nc(N3CCOCC3)c3sccc3n2)c(OC)cc1N(C)CCN(C)C	MTT		> 50 µM
CC(C)C[C@H](NC(=O)[C@H](Cc1ccccc1)NC(=O)c1cnccn1)B(O)O	ATP luminescence		0.03 µM
CC(=O)c1cccc(N=Nc2c(C(=O)O)cc(O)c(O)c2O)c1	MTT		9.5 µM
C=CC(=O)Nc1cc(Nc2nc(N3CCc4sccc4C3)c3sccc3n2)c(OC)cc1N1CCN(C)CC1	MTT		0.913 µM
COc1cc(C/C=C/c2ccc(O)cc2)ccc1O	MTT	24 h	19.9 µg/mL
COc1cc(CNC(=O)CCCC/C=C/C(C)C)ccc1O	SRB		30.7 µM
CCC(=O)Nc1cc(Nc2nc(N3CCc4sccc4C3)c3cccnc3n2)c(OC)cc1N1CCSCC1	MTT		14.3 µM
OC/C(=C/Cc1ccc(O)cc1)c1ccc(O)cc1	MTT	24 h	44.9 µg/mL
CCN1CCN(Cc2ccc(Nc3ncc(F)c(-c4cc(F)c5nc(C)n(C(C)C)c5c4)n3)nc2)CC1	CCK-8		0.962 µM
CC(=O)O[C@H]1CC[C@]2(C)[C@H]3CC=C4[C@@H]5CC(C)(C)CC[C@]5(C)CC[C@@]4(C)[C@]3(C)CC[C@H]2C1(C)C		48 h	10.6 µM
COC/C(=C/Cc1ccc(OC)cc1)c1ccc(OC)cc1	MTT	24 h	75.4 µg/mL
CC(=O)c1ccc(/N=N/c2cc(/C=C/C(=O)O)ccc2O)cc1	MTT		> 50 µM
COc1cc([C@@H]2c3cc4c(cc3[C@@H](O[C@@H]3O[C@@H]5CO[C@@H](C)O[C@H]5[C@H](O)[C@H]3O)[C@H]3COC(=O)[C@H]23)OCO4)cc(OC)c1O	MTT	72 h	0.83 µM
COc1cc(/C=C/Cc2ccc(O)c(OC)c2)cc(OC)c1	MTT	24 h	16.1 µg/mL
CCC(=O)Nc1cc(Nc2nc(N3CCc4sccc4C3)c3cccnc3n2)c(OC)cc1N(C)C	MTT		4.95 µM
C#Cc1cccc(Nc2ncnc3cc(OCCOC)c(OCCOC)cc23)c1	MTT		0.04 µM
CCC(=O)Nc1cc(Nc2nc(N3CCc4sccc4C3)c3cccnc3n2)c(OC)cc1N1CCC(N(C)C)CC1	MTT		2.46 µM
O=C1NC(=NCc2cccs2)S/C1=C\c1ccc2ncccc2c1			> 10 µM
O=C/C(=C/Cc1ccc(O)cc1)c1ccc(O)cc1	MTT	24 h	26.9 µg/mL
COc1cc2oc(-c3ccc(O)cc3)cc(=O)c2c(O)c1OC		48 h	26.2 µM
CCC(=O)Nc1cc(Nc2nc(N3CCc4sccc4C3)c3cccnc3n2)c(OC)cc1N1CCN(C(C)=O)CC1	MTT		> 50 µM
COc1ccc(C/C=C/c2ccc(O)c(OC)c2)cc1	MTT	24 h	12.3 µg/mL
C=C(Cl)C(=O)Nc1cc(Nc2nc(Nc3cnn(C)c3)c3sccc3n2)c(OC)cc1N(C)CCN(C)C	MTT		3.22 µM
Cc1ccc(-c2ccc(CCCN(O)C(=O)CP(=O)(O)O)cc2)cc1	MTT	96 h	229 µM
C=CC(=O)Nc1cc(Nc2nc(N3CCc4sccc4C3)c3cccnc3n2)c(OC)cc1N1CCN(CCO)CC1	MTT		8.03 µM
C(/Cc1ccc(OCc2ccccc2)cc1)=C(\COCc1ccccc1)c1ccc(OCc2ccccc2)cc1	MTT	24 h	48.3 µg/mL
